# Source: ChEMBL document CHEMBL4184148 (Bioorg Med Chem Lett, 2017)
# Tests used:
# [1] = target: Mast/stem cell growth factor receptor Kit (Homo sapiens) (UniProt P10721); assay: Binding affinity to wild-type human partial length autoinhibited KIT (Y545 to D952 residues) expressed in HEK293 cells at 1 uM by Kinomescan method relative to control; assay type: cell-based; parameters: scale not given: the % may be the effect or the level left
# [2] = target: Ribosomal protein S6 kinase alpha-6 (Homo sapiens) (UniProt Q9UK32); assay: Binding affinity to wild-type human partial length C-terminal RSK4 kinase domain 2 (I401 to Y711 residues) expressed in Escherichia coli BL21 at 1 uM by Kinomescan method relative to control
# [3] = target: Serine/threonine-protein kinase Nek1 (Homo sapiens) (UniProt Q96PY6); assay: Binding affinity to wild-type human partial length NEK1 (M1 to K278 residues) expressed in Escherichia coli BL21 at 1 uM by Kinomescan method relative to control
# [4] = target: Receptor-type tyrosine-protein kinase FLT3 (Homo sapiens) (UniProt P36888); assay: Binding affinity to wild-type human partial length FLT3 (V592 to Y969 residues) expressed in Escherichia coli BL21 at 1 uM by Kinomescan method relative to control
# [5] = target: Mitogen-activated protein kinase 11 (Homo sapiens) (UniProt Q15759); assay: Binding affinity to wild-type human full length p38-beta (M1 to Q364 residues) expressed in Escherichia coli BL21 at 1 uM by Kinomescan method relative to control
# In short: (§1)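 Kinome-wide competition binding panel run by an outside provider, with each compound tested at a single concentration. Activity is read against the kinase panel.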
# [6] = target: Serine/threonine-protein kinase Nek6 (Homo sapiens) (UniProt Q9HC98); assay: Binding affinity to wild-type human full length NEK6 (M8 to T313 residues) expressed in Escherichia coli BL21 at 1 uM by Kinomescan method relative to control; in short: as §1
# [7] = target: Dual specificity mitogen-activated protein kinase kinase 4 (Homo sapiens) (UniProt P45985); assay: Binding affinity to wild-type human partial length MEK4 (S84 to D399 residues) expressed in HEK293 cells at 1 uM by Kinomescan method relative to control; assay type: cell-based
# [8] = target: Ribosomal protein S6 kinase alpha-5 (Homo sapiens) (UniProt O75582); assay: Binding affinity to wild-type human partial length C-terminal RPS6KA5 kinase domain 2 (V390 to T718 residues) expressed in Escherichia coli BL21 at 1 uM by Kinomescan method relative to control
# [9] = target: Serine/threonine-protein kinase mTOR (Homo sapiens) (UniProt P42345); assay: Binding affinity to wild-type human partial length MTOR (L1382 to W2549 residues) expressed in HEK293 cells at 1 uM by Kinomescan method relative to control; assay type: cell-based
# [10] = target: Ephrin type-A receptor 5 (Homo sapiens) (UniProt P54756); assay: Binding affinity to wild-type human partial length EPHA5 (T627 to V930 residues) expressed in Escherichia coli BL21 at 1 uM by Kinomescan method relative to control
# [11] = target: cAMP-dependent protein kinase catalytic subunit alpha (Homo sapiens) (UniProt P17612); assay: Binding affinity to wild-type human partial length PKAC-alpha (G10 to F351 residues) expressed in Escherichia coli BL21 at 1 uM by Kinomescan method relative to control
# [12] = target: Cyclin-dependent kinase 11A (Homo sapiens) (UniProt Q9UQ88); assay: Binding affinity to wild-type human partial length CDC2L2 (D391 to K730 residues) expressed in Escherichia coli BL21 at 1 uM by Kinomescan method relative to control
# [13] = target: Vascular endothelial growth factor receptor 2 (Homo sapiens) (UniProt P35968); assay: Binding affinity to wild-type human partial length VEGFR2 (R787 to P1253 residues) expressed in HEK293 cells at 1 uM by Kinomescan method relative to control; assay type: cell-based
# [14] = target: Dual specificity mitogen-activated protein kinase kinase 5 (Homo sapiens) (UniProt Q13163); assay: Binding affinity to wild-type human partial length MEK5 (L98 to P448 residues) expressed in HEK293 cells at 1 uM by Kinomescan method relative to control; assay type: cell-based
# [15] = tested on: Receptor-type tyrosine-protein kinase FLT3 (Homo sapiens), P36888 [N841I]; assay: Binding affinity to human partial length FLT3 N841I mutant (V592 to Y969 residues) expressed in Escherichia coli BL21 at 1 uM by Kinomescan method relative to control
# [16] = target: Tyrosine-protein kinase Fgr (Homo sapiens) (UniProt P09769); assay: Binding affinity to wild-type human partial length FGR (L233 to T529 residues) expressed in Escherichia coli BL21 at 1 uM by Kinomescan method relative to control
# [17] = target: Calcium/calmodulin-dependent protein kinase type II subunit alpha (Homo sapiens) (UniProt Q9UQM7); assay: Binding affinity to wild-type human partial length CAMK2A (M1 to K328 residues) expressed in Escherichia coli BL21 at 1 uM by Kinomescan method relative to control
# [18] = tested on: Mast/stem cell growth factor receptor Kit (Homo sapiens), P10721 [D816V]; assay: Binding affinity to human partial length KIT D816V mutant (I571 to D952 residues) expressed in Escherichia coli BL21 at 1 uM by Kinomescan method relative to control
# [19] = target: RAF proto-oncogene serine/threonine-protein kinase (Homo sapiens) (UniProt P04049); assay: Binding affinity to wild-type human partial length RAF1 (I330 to T640 residues) expressed in Escherichia coli BL21 at 1 uM by Kinomescan method relative to control
# [20] = target: Serine/threonine-protein kinase 35 (Homo sapiens) (UniProt Q8TDR2); assay: Binding affinity to wild-type human partial length STK35 (G182 to A534 residues) expressed in Escherichia coli BL21 at 1 uM by Kinomescan method relative to control
# [21] = target: Tyrosine-protein kinase CSK (Homo sapiens) (UniProt P41240); assay: Binding affinity to wild-type human full length CSK (M1 to L450 residues) expressed in Escherichia coli BL21 at 1 uM by Kinomescan method relative to control
# In short: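 Run as one kinome-wide competition binding panel with each compound at a single fixed concentration. Results were plotted as a kinome-wide selectivity map.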
# [22] = tested on: Receptor-type tyrosine-protein kinase FLT3 (Homo sapiens), P36888 [UNDEFINED MUTATION]; assay: Binding affinity to human partial length FLT3 ITD/D835V double mutant expressed in Escherichia coli BL21 at 1 uM by Kinomescan method relative to control
# [23] = target: Proto-oncogene tyrosine-protein kinase Src (Homo sapiens) (UniProt P12931); assay: Binding affinity to wild-type human partial length SRC (L240 to L536 residues) expressed in Escherichia coli BL21 at 1 uM by Kinomescan method relative to control
# [24] = target: Serine/threonine-protein kinase/endoribonuclease IRE1 (Homo sapiens) (UniProt O75460); assay: Binding affinity to wild-type human partial length ERN1 (S551 to E852 residues) expressed in HEK293 cells at 1 uM by Kinomescan method relative to control; assay type: cell-based
# [25] = tested on: HeLa; assay: Cytotoxicity against human HeLa cells assessed as reduction in cell viability after 72 hrs by CellTiter-Glo assay; assay type: functional, cell-based
# In short: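 Cells were treated across a dose-response range for 72 h, and viability was read by CellTiter-Glo luminescence. Measurements were made in triplicate and reported with standard error.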
# Sequence of Ephrin type-A receptor 5 (Homo sapiens) (P54756 whole entry, the tested form may be a part): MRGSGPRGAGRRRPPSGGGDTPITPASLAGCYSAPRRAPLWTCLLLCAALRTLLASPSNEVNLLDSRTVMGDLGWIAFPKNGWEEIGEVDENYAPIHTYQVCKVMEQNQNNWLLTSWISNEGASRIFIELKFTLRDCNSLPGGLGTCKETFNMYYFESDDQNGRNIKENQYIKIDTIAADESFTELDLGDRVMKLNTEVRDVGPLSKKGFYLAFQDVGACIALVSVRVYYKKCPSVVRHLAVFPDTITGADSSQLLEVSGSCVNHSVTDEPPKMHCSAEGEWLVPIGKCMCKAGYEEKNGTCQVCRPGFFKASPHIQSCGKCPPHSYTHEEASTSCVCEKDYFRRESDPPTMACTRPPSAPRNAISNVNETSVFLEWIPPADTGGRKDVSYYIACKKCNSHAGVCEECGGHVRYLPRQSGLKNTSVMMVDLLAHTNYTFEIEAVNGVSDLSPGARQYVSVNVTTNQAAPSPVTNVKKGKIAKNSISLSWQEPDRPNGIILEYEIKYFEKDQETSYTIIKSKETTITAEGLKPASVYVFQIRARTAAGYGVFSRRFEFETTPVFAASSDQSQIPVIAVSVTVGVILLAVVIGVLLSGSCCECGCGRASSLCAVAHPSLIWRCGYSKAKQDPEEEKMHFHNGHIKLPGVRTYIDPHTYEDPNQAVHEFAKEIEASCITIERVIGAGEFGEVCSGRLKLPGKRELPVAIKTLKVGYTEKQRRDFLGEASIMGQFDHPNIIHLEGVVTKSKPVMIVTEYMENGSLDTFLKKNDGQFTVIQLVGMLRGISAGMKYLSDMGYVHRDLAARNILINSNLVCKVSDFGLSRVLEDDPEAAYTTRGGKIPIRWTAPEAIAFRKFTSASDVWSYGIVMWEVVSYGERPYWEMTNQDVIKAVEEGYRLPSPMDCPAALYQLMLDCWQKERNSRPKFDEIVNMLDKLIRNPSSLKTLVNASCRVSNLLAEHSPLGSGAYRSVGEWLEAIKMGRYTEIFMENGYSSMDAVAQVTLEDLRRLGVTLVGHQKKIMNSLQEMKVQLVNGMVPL
# Sequence of Proto-oncogene tyrosine-protein kinase Src (Homo sapiens) (P12931 2-536 limits assumed): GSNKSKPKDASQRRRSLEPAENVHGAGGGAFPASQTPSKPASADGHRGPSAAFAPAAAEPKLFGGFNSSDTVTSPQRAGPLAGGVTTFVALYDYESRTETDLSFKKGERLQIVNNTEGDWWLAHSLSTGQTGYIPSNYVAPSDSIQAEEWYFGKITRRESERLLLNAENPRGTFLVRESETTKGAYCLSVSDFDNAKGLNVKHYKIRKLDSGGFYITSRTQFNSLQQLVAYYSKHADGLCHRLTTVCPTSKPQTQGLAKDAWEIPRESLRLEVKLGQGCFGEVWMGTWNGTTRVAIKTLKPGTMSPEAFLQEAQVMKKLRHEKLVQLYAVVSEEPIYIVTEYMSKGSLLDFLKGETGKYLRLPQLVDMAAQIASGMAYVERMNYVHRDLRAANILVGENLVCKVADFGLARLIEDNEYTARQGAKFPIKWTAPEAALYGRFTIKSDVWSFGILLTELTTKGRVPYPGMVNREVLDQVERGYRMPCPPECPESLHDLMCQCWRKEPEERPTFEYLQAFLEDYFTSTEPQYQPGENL
# Sequence of Mast/stem cell growth factor receptor Kit (Homo sapiens) (P10721 whole entry, the tested form may be a part): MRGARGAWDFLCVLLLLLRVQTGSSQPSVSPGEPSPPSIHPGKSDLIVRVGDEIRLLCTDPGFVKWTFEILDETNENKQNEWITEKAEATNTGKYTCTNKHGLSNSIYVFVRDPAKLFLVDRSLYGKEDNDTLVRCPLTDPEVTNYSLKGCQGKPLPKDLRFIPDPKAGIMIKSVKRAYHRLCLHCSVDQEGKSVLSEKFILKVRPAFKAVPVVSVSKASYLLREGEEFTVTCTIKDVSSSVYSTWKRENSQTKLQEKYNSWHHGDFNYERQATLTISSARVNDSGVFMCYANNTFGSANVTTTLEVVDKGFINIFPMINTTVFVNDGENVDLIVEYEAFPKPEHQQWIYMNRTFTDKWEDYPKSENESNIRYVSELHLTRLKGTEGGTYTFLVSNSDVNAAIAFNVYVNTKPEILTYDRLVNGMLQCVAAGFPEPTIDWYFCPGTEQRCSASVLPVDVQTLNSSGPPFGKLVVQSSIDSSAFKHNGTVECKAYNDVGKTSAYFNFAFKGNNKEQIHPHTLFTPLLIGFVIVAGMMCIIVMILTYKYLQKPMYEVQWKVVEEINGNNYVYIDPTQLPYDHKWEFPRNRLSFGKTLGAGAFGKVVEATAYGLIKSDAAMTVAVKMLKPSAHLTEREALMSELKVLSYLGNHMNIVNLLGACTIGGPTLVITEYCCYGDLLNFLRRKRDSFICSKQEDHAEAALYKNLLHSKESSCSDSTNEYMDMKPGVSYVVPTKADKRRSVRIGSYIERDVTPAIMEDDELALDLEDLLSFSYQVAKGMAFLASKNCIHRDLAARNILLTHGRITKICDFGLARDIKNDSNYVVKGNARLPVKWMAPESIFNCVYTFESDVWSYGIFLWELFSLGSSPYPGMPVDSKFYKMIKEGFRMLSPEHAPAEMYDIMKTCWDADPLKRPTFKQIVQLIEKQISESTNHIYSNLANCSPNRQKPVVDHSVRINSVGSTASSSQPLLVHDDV
# Sequence of Dual specificity mitogen-activated protein kinase kinase 5 (Homo sapiens) (Q13163 whole entry, the tested form may be a part): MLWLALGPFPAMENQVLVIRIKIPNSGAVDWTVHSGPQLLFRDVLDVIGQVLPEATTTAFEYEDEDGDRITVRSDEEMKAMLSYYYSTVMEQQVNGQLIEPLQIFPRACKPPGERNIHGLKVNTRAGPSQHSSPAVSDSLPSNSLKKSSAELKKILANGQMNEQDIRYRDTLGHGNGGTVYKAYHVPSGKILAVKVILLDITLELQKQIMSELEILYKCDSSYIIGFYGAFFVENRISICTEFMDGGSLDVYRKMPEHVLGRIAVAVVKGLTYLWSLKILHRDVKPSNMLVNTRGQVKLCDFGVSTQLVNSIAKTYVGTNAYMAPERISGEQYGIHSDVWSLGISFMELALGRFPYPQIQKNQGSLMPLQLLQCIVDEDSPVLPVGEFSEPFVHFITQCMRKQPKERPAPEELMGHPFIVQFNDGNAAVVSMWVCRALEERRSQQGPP
# Sequence of Serine/threonine-protein kinase Nek1 (Homo sapiens) (Q96PY6 whole entry, the tested form may be a part): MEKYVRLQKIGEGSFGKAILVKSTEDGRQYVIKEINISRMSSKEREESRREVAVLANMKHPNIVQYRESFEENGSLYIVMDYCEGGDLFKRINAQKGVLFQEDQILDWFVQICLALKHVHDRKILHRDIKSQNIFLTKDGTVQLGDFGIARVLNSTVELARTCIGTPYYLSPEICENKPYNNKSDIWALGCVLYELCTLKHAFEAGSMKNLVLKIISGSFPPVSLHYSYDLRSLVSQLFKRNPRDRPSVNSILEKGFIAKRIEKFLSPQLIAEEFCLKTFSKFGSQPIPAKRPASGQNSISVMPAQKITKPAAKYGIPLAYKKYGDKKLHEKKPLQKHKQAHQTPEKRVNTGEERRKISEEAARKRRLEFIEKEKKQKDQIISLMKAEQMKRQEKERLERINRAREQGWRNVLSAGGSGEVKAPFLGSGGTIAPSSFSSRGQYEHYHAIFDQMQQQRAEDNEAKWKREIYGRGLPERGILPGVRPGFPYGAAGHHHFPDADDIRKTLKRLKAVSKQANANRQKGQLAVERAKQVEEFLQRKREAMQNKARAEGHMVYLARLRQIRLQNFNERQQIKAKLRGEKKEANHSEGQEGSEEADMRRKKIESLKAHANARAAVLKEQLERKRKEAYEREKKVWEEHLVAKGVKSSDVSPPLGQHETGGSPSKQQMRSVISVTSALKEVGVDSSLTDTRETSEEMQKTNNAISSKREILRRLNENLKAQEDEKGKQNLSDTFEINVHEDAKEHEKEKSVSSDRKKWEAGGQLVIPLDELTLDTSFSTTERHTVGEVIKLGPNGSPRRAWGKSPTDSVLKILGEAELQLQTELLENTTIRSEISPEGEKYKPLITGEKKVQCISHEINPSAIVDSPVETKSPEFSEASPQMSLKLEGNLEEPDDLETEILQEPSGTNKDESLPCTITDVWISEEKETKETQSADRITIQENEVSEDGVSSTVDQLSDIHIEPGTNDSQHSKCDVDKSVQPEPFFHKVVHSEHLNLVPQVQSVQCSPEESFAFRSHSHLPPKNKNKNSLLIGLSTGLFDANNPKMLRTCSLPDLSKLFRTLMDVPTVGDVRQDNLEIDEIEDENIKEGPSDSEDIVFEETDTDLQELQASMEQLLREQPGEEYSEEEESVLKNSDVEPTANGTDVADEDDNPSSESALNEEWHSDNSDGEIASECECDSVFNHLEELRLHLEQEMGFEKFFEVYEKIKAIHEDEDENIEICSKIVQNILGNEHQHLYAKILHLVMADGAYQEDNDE
# Sequence of Serine/threonine-protein kinase Nek6 (Homo sapiens) (Q9HC98 whole entry, the tested form may be a part): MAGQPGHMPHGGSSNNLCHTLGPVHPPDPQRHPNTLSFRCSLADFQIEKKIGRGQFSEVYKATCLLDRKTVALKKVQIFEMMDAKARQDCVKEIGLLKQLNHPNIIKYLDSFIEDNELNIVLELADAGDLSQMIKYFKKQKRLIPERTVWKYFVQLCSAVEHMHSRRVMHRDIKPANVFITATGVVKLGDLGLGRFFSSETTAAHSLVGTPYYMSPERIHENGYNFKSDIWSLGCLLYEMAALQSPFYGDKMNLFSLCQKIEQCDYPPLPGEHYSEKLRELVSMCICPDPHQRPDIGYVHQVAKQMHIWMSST
# Sequence of Calcium/calmodulin-dependent protein kinase type II subunit alpha (Homo sapiens) (Q9UQM7 whole entry, the tested form may be a part): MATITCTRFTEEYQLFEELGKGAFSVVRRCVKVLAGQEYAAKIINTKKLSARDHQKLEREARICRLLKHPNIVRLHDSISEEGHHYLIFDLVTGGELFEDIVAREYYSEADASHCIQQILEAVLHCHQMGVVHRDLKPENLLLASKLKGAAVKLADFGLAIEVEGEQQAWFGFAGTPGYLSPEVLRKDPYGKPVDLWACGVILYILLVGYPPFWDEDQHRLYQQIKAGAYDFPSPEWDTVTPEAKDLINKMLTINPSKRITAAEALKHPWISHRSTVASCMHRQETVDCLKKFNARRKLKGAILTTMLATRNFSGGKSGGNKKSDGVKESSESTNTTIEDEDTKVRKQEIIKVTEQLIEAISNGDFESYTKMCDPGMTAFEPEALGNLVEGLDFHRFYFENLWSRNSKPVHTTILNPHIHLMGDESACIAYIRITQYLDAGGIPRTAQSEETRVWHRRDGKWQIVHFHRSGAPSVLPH
SMILES,Activity [1] [%],Activity [2] [%],Activity [3] [%],Activity [4] [%],Activity [5] [%],Activity [6] [%],Activity [7] [%],Activity [8] [%],Activity [9] [%],Activity [10] [%],Activity [11] [%],Activity [12] [%],Activity [13] [%],Activity [14] [%],Activity [15] [%],Activity [16] [%],Activity [17] [%],Activity [18] [%],Activity [19] [%],Activity [20] [%],further results
CCC(=O)Nc1ccc(C(=O)Nc2ccc(Nc3ncc4c(n3)N(C)c3ccc(C)cc3C(=O)N4C)cc2)cc1,90,100,100,100,100,96,88,82,100,94,87,88,76,90,81,96,88,91,96,77,Activity [21]: 93%; Activity [22]: 100%; Activity [23]: 87%; Activity [24]: 100%; IC50 [25]: < 1 nM
C=CC(=O)Nc1ccc(C(=O)Nc2ccc(Nc3ncc4c(n3)N(C)c3ccc(C)cc3C(=O)N4C)cc2)cc1,96,100,94,100,89,98,100,100,87,100,100,100,88,99,100,93,100,88,88,96,Activity [21]: 84%; Activity [22]: 94%; Activity [23]: 96%; Activity [24]: 87%; IC50 [25]: < 1 nM
